What was measured:
Echinochloa crus-galli [1] = assay: Herbicidal activity against Echinochloa crus-galli (barnyard grass) (barnyard grass) assessed as weed growth inhibition at 75 g/ha post-emergence treatment […]; format: functional; details: read-out: GI
Method in brief: (§1)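 Pot-grown plants in the greenhouse, in clay soil (pH 6.5, 1.6% organic matter, 37.3% clay, CEC 12.1 cmol/kg). Compound was made up as a 100 g/L emulsified concentrate (DMF, Tween-80), diluted in water and sprayed at 75 g ai/ha. Pre-emergence spraying was 24 h after sowing; post-emergence at two-leaf (dicots) or one-leaf (monocots) stage. Untreated and DMF controls. Percent growth inhibition scored visually 15 days post-treatment.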

Amaranthus blitum [2] = assay: Herbicidal activity against Amaranthus blitum assessed as weed growth inhibition at 75 g/ha post-emergence treatment […]; format: functional; details: read-out: GI; method in brief: as §1
Digitaria sanguinalis [3] = assay: Herbicidal activity against crabgrass Digitaria sanguinalis(hairy crabgrass) assessed as weed growth inhibition at post-emergence treatment […]; format: functional, organism-based; method in brief: as §1
Echinochloa crus-galli [4] = assay: Herbicidal activity against Echinochloa crus-galli (barnyard grass) (barnyard grass) assessed as weed growth inhibition at 75 g/ha pre-emergence treatment […]; format: functional; details: read-out: GI; method in brief: as §1
Digitaria sanguinalis [5] = assay: Herbicidal activity against crabgrass Digitaria sanguinalis(hairy crabgrass) assessed as weed growth inhibition at 75 g/ha post-emergence treatment […]; format: functional; details: read-out: GI; method in brief: as §1
Setaria viridis [6] = assay: Herbicidal activity against Setaria viridis (green foxtail) assessed as weed growth inhibition at 75 g/ha post-emergence treatment […]; format: functional; details: read-out: GI; method in brief: as §1
Setaria viridis [7] = assay: Herbicidal activity against Setaria viridis (green foxtail) assessed as weed growth inhibition at 75 g/ha pre-emergence treatment […]; format: functional; details: read-out: GI; method in brief: as §1
Abutilon theophrasti [8] = assay: Herbicidal activity against Abutilon theophrasti (velvetleaf) assessed as weed growth inhibition at post-emergence treatment […]; format: functional, organism-based; method in brief: as §1
Digitaria sanguinalis [9] = assay: Herbicidal activity against crabgrass Digitaria sanguinalis(hairy crabgrass) assessed as weed growth inhibition at 75 g/ha pre-emergence treatment […]; format: functional; details: read-out: GI; method in brief: as §1
Abutilon theophrasti [10] = assay: Herbicidal activity against Abutilon theophrasti (velvetleaf) assessed as weed growth inhibition at 75 g/ha pre-emergence treatment […]; format: functional; details: read-out: GI; method in brief: as §1
Chenopodium album [11] = assay: Herbicidal activity against fat hen Chenopodium album assessed as weed growth inhibition at 75 g/ha post-emergence treatment […]; format: functional; details: read-out: GI; method in brief: as §1
Abutilon theophrasti [12] = assay: Herbicidal activity against Abutilon theophrasti (velvetleaf) assessed as weed growth inhibition at 75 g/ha post-emergence treatment […]; format: functional; details: read-out: GI; method in brief: as §1
Amaranthus blitum [13] = assay: Herbicidal activity against Amaranthus blitum assessed as weed growth inhibition at 75 g/ha pre-emergence treatment […]; format: functional; details: read-out: GI; method in brief: as §1
Chenopodium album [14] = assay: Herbicidal activity against fat hen Chenopodium album assessed as weed growth inhibition at 75 g/ha pre-emergence treatment […]; format: functional; details: read-out: GI; method in brief: as §1

O=C1COc2cc(F)c(N3C(=O)c4ccccc4C3=O)cc2N1CC#CI
inhibition of growth at 75 g/ha (Echinochloa crus-galli [1]): < 50%
inhibition of growth at 75 g/ha (Amaranthus blitum [2]): > 80%
IC50 (Digitaria sanguinalis [3]): 68 g/ha
inhibition of growth at 75 g/ha (Echinochloa crus-galli [4]): < 50%
inhibition of growth at 75 g/ha (Digitaria sanguinalis [5]): 50%
inhibition of growth at 75 g/ha (Setaria viridis [6]): 50%
inhibition of growth at 75 g/ha (Setaria viridis [7]): 50%
IC50 (Abutilon theophrasti [8]): 3.9 g/ha
inhibition of growth at 75 g/ha (Digitaria sanguinalis [9]): > 80%
inhibition of growth at 75 g/ha (Abutilon theophrasti [10]): > 80%
inhibition of growth at 75 g/ha (Chenopodium album [11]): > 80%
inhibition of growth at 75 g/ha (Abutilon theophrasti [12]): > 80%
inhibition of growth at 75 g/ha (Amaranthus blitum [13]): > 80%
inhibition of growth at 75 g/ha (Chenopodium album [14]): > 80%

N#CCN1C(=O)COc2cc(F)c(N3C(=O)c4ccccc4C3=O)cc21
inhibition of growth at 75 g/ha (Echinochloa crus-galli [1]): < 50%
inhibition of growth at 75 g/ha (Amaranthus blitum [2]): < 50%
IC50 (Digitaria sanguinalis [3]): 57 g/ha
inhibition of growth at 75 g/ha (Echinochloa crus-galli [4]): < 50%
inhibition of growth at 75 g/ha (Digitaria sanguinalis [5]): 50%
inhibition of growth at 75 g/ha (Setaria viridis [6]): < 50%
inhibition of growth at 75 g/ha (Setaria viridis [7]): < 50%
IC50 (Abutilon theophrasti [8]): 92 g/ha
inhibition of growth at 75 g/ha (Digitaria sanguinalis [9]): < 50%
inhibition of growth at 75 g/ha (Abutilon theophrasti [10]): < 50%
inhibition of growth at 75 g/ha (Chenopodium album [11]): < 50%
inhibition of growth at 75 g/ha (Abutilon theophrasti [12]): < 50%
inhibition of growth at 75 g/ha (Amaranthus blitum [13]): < 50%
inhibition of growth at 75 g/ha (Chenopodium album [14]): < 50%

C#CCN1C(=O)COc2cc(F)c(N3C(=O)c4ccccc4C3=O)cc21
inhibition of growth at 75 g/ha (Echinochloa crus-galli [1]): > 80%
inhibition of growth at 75 g/ha (Amaranthus blitum [2]): > 80%
IC50 (Digitaria sanguinalis [3]): 17 g/ha
inhibition of growth at 75 g/ha (Echinochloa crus-galli [4]): < 50%
inhibition of growth at 75 g/ha (Digitaria sanguinalis [5]): > 80%
inhibition of growth at 75 g/ha (Setaria viridis [6]): > 80%
inhibition of growth at 75 g/ha (Setaria viridis [7]): < 50%
IC50 (Abutilon theophrasti [8]): 7.5 g/ha
inhibition of growth at 75 g/ha (Digitaria sanguinalis [9]): > 80%
inhibition of growth at 75 g/ha (Abutilon theophrasti [10]): > 80%
inhibition of growth at 75 g/ha (Chenopodium album [11]): > 80%
inhibition of growth at 75 g/ha (Abutilon theophrasti [12]): > 80%
inhibition of growth at 75 g/ha (Amaranthus blitum [13]): > 80%
inhibition of growth at 75 g/ha (Chenopodium album [14]): > 80%

Source: ChEMBL document CHEMBL3045292, “Synthesis and herbicidal activity of 2-(7-fluoro-3-oxo- 3,4-dihydro-2H-benzo[b][1,4]oxazin-6-yl)isoindoline-1,3-diones” (J Agric Food Chem, 2005)
